# Measured values from ChEMBL document CHEMBL1140975, “Synthesis and antimalarial activity of carbamate and amide derivatives of 4-anilinoquinoline” (Eur J Med Chem, 2008).
# Activity calls are given as the source filed them. The calls are words filed in the database; no cut-off is given here.
# System: not listed separately
# Assay: Selectivity index, ratio of IC50 for human MRC5 cells to IC50 for chloroquine-resistant Plasmodium falciparum FcB1R/Colombia
# Assay type: toxicity, cell-based
# Conditions: read-out: Ratio CC50/IC50
# Method in brief: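 SI is CC50 on MRC-5 over IC50 against FcB1R. MRC-5 cells were seeded at 5000 per well and treated after 24 h with two-fold dilutions in RPMI + 5% FCS (DMSO <0.5%). Incubation was 7 days at 37 °C, 5% CO2. Read-out was MTT, as % reduction of absorbance at 540 nm versus untreated cultures. CC50 is the concentration giving 50% cytotoxicity.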
row,SMILES,selectivity ratio
1,O=C(CN1CCCCC1)Nc1cc(CNCCN2CCOCC2)cc(Nc2ccnc3cc(Cl)ccc23)c1,406
2,O=C(CN1CCCCC1)Nc1cc(COC(=O)NCc2ccccc2)cc(Nc2ccnc3cc(Cl)ccc23)c1,> 347
3,CN(C)CCCNC(=O)c1cc(NC(=O)CN2CCCCC2)cc(Nc2ccnc3cc(Cl)ccc23)c1,> 177
4,O=C(CN1CCCCC1)Nc1cc(Nc2ccnc3cc(Cl)ccc23)cc(C(=O)N2CCOCC2)c1,> 298
5,O=C(CN1CCCCC1)Nc1cc(CO)cc(Nc2ccnc3cc(Cl)ccc23)c1,281
6,CCN(CC)CCCNC(=O)OCc1cc(NC(=O)CN2CCCCC2)cc(Nc2ccnc3cc(Cl)ccc23)c1,434
7,O=C(CN1CCCCC1)Nc1cc(Nc2ccnc3cc(Cl)ccc23)cc(C(=O)N2CCN(c3ccccc3)CC2)c1,106
8,O=C(CN1CCCCC1)Nc1cc(Nc2ccnc3cc(Cl)ccc23)cc(C(=O)NCCN2CCOCC2)c1,> 546
9,O=C(CN1CCCCC1)Nc1cc(COC(=O)NCCN2CCOCC2)cc(Nc2ccnc3cc(Cl)ccc23)c1,> 259
10,O=C(CN1CCCCC1)Nc1cc(CNCCN2CCCC2)cc(Nc2ccnc3cc(Cl)ccc23)c1,182
11,O=C(CN1CCCCC1)Nc1cc(COC(=O)NCCN2CCCCC2)cc(Nc2ccnc3cc(Cl)ccc23)c1,1120
12,CN(C)CCNCc1cc(NC(=O)CN2CCCCC2)cc(Nc2ccnc3cc(Cl)ccc23)c1,1150
13,CN(C)CCN(C)C(=O)c1cc(NC(=O)CN2CCCCC2)cc(Nc2ccnc3cc(Cl)ccc23)c1,851

# System: not listed separately
# Assay: Cytotoxicity against human MRC5 cells after 7 days by MTT assay
# Assay type: cell-based
# Conditions: not given
# Method in brief: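 MRC-5 human embryonic lung cells were seeded at 5000 per well and washed after 24 h. Two-fold drug dilutions were added in RPMI + 5% FCS, with final DMSO below 0.5%. Plates were held at 37 °C in 5% CO₂ for 7 days. MTT absorbance at 540 nm was compared with untreated controls. CC₅₀ is the concentration causing 50% cytotoxicity.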
row,SMILES,CC50 at 168 h [nM]
1,CN1CCN(CCCNC(=O)OCc2cc(NC(=O)CN3CCCCC3)cc(Nc3ccnc4cc(Cl)ccc34)c2)CC1,6300
2,O=C(CN1CCCCC1)Nc1cc(COC(=O)NCc2ccccc2)cc(Nc2ccnc3cc(Cl)ccc23)c1,> 12500
3,CN(C)CCCNC(=O)c1cc(NC(=O)CN2CCCCC2)cc(Nc2ccnc3cc(Cl)ccc23)c1,> 32000
4,CCN(CC)CCCC(C)Nc1ccnc2cc(Cl)ccc12 (stereo not drawn) [CHLOROQUINE],50000
5,O=C(CN1CCCCC1)Nc1cc(Nc2ccnc3cc(Cl)ccc23)cc(C(=O)N2CCOCC2)c1,> 32000
6,O=C(CN1CCCCC1)Nc1cc(CO)cc(Nc2ccnc3cc(Cl)ccc23)c1,12500
7,O=C(CN1CCCCC1)Nc1cc(Nc2ccnc3cc(Cl)ccc23)cc(C(=O)O)c1,> 32000
8,CCN(CC)CCCNC(=O)OCc1cc(NC(=O)CN2CCCCC2)cc(Nc2ccnc3cc(Cl)ccc23)c1,6300
9,O=C(CN1CCCCC1)Nc1cc(Nc2ccnc3cc(Cl)ccc23)cc(C(=O)N2CCN(c3ccccc3)CC2)c1,16000
10,O=C(CN1CCCCC1)Nc1cc(Nc2ccnc3cc(Cl)ccc23)cc(C(=O)NCCN2CCOCC2)c1,> 32000
11,O=C(CN1CCCCC1)Nc1cc(COC(=O)NCCN2CCOCC2)cc(Nc2ccnc3cc(Cl)ccc23)c1,> 12500
12,O=C(CN1CCCCC1)Nc1cc(COC(=O)NCCN2CCCCC2)cc(Nc2ccnc3cc(Cl)ccc23)c1,12500
13,CN(C)CCN(C)C(=O)c1cc(NC(=O)CN2CCCCC2)cc(Nc2ccnc3cc(Cl)ccc23)c1,16000

# System: Plasmodium berghei
# Assay: Antimalarial activity as increased MST in Plasmodium berghei ANKA 65 infected Swiss CD1 mice (Mus musculus) at 40 mg/kg peroral dose day 1 followed by intraperitoneal dose for 4 days
# Assay type: functional
# Conditions: not given
# Method in brief: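 Female Swiss CD-1 mice, four weeks old, 20-25 g, three per group. Infected ip with about 10^7 P. berghei ANKA 65 parasitized erythrocytes from a donor mouse. Dosed orally at 40 mg/kg in 100% DMSO at infection, then ip for the following 4 days. Controls were infected DMSO-dosed mice. Excess MST is the percent prolongation of mean survival time over controls.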
row,SMILES,Activity
1,O=C(CN1CCCCC1)Nc1cc(CNCCN2CCOCC2)cc(Nc2ccnc3cc(Cl)ccc23)c1,Active

# Same assay, conditions: route oral
row,SMILES,Activity [%]
1,O=C(CN1CCCCC1)Nc1cc(CO)cc(Nc2ccnc3cc(Cl)ccc23)c1,110
2,O=C(CN1CCCCC1)Nc1cc(COC(=O)NCCN2CCCCC2)cc(Nc2ccnc3cc(Cl)ccc23)c1,50

# Species: Mus musculus
# Assay: Toxicity in Plasmodium berghei ANKA 65 infected Swiss CD1 mice (Mus musculus)
# Assay type: organism-based
# Conditions: in vivo
row,SMILES,Activity
1,O=C(CN1CCCCC1)Nc1cc(CNCCN2CCOCC2)cc(Nc2ccnc3cc(Cl)ccc23)c1,Non-toxic
2,CCN(CC)CCCC(C)Nc1ccnc2cc(Cl)ccc12 (stereo not drawn) [CHLOROQUINE],Non-toxic
3,O=C(CN1CCCCC1)Nc1cc(CO)cc(Nc2ccnc3cc(Cl)ccc23)c1,Non-toxic
4,O=C(CN1CCCCC1)Nc1cc(COC(=O)NCCN2CCCCC2)cc(Nc2ccnc3cc(Cl)ccc23)c1,Non-toxic

# System: Plasmodium falciparum
# Assay: Antimalarial activity after 24 hrs against chloroquine-resistant Plasmodium falciparum K1/Thailand by [3H]hypoxanthine uptake
# Assay type: functional, organism-based
# Conditions: not given
# Method in brief: (§1)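 Asynchronous P. falciparum cultures on human erythrocytes (1% parasitaemia, 1% final haematocrit) exposed to serial dilutions of drug for 24 h at 37 °C, then [3H]hypoxanthine added for another 24 h. Cells freeze-thawed, harvested onto glass-fibre filters and scintillation counted. Incorporation compared with drug-free control on the same plate. IC50 taken from concentration-response curve, mean ± SD of independent experiments. DMSO ≤0.1%.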
row,SMILES,IC50 [nM]
1,O=C(CN1CCCCC1)Nc1cc(COC(=O)NCCN2CCOCC2)cc(Nc2ccnc3cc(Cl)ccc23)c1,19.4
2,O=C(CN1CCCCC1)Nc1cc(COC(=O)NCCN2CCCCC2)cc(Nc2ccnc3cc(Cl)ccc23)c1,9.7

# System: Plasmodium falciparum
# Assay: Antimalarial activity against chloroquine-sensitive Plasmodium falciparum THAI/Thailand as [3H]hypoxanthine uptake after 24 hrs by semi-automated micro dilution
# Assay type: functional, organism-based
# Conditions: not given
# Method in brief: as §1
row,SMILES,IC50 [nM]
1,O=C(CN1CCCCC1)Nc1cc(COC(=O)NCCN2CCOCC2)cc(Nc2ccnc3cc(Cl)ccc23)c1,38.6
2,O=C(CN1CCCCC1)Nc1cc(COC(=O)NCCN2CCCCC2)cc(Nc2ccnc3cc(Cl)ccc23)c1,19.4

# System: Plasmodium berghei
# Assay: Antimalarial activity as reduced parasitaemia in Plasmodium berghei ANKA 65 infected Swiss CD1 mice (Mus musculus) at 10 mg/kg/day peroral dose then intraperitoneal dose for 4 days
# Assay type: functional
# Parameters: scale not given: the % may be the effect or the level left
# Conditions: route oral
# Method in brief: (§2)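 Female Swiss CD-1 mice (4 weeks old, 20–25 g), three per group, infected intraperitoneally with about 10⁷ P. berghei ANKA 65-parasitized erythrocytes from an infected donor. The first dose was given orally in 100% DMSO at infection, then intraperitoneally on the following 4 days. Infected DMSO-dosed mice served as controls. Read-outs were parasitaemia reduction at day 4 and excess MST, the % prolongation of mean survival time versus controls.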
row,SMILES,Activity [%]
1,CCN(CC)CCCC(C)Nc1ccnc2cc(Cl)ccc12 (stereo not drawn) [CHLOROQUINE],100

# System: Plasmodium berghei
# Assay: Antimalarial activity as reduced parasitaemia in Plasmodium berghei ANKA 65 infected Swiss CD1 mice (Mus musculus) at 40 mg/kg/day peroral dose then intraperitoneal for 4 days
# Assay type: functional
# Parameters: scale not given: the % may be the effect or the level left
# Conditions: route oral
# Method in brief: as §2
row,SMILES,Activity [%]
1,O=C(CN1CCCCC1)Nc1cc(CNCCN2CCOCC2)cc(Nc2ccnc3cc(Cl)ccc23)c1,100
2,O=C(CN1CCCCC1)Nc1cc(CO)cc(Nc2ccnc3cc(Cl)ccc23)c1,100
3,O=C(CN1CCCCC1)Nc1cc(COC(=O)NCCN2CCCCC2)cc(Nc2ccnc3cc(Cl)ccc23)c1,100

# System: Plasmodium berghei
# Assay: Antimalarial activity as increased mean survival time in Plasmodium berghei ANKA 65 infected Swiss CD1 mice (Mus musculus) at 10 mg/kg peroral dose day 1 with intraperitoneal dose over 4 days
# Assay type: functional, organism-based
# Parameters: dose 10 mg/kg
# Conditions: not given
# Method in brief: as §2
row,SMILES,Activity
1,CCN(CC)CCCC(C)Nc1ccnc2cc(Cl)ccc12 (stereo not drawn) [CHLOROQUINE],Active

# System: Plasmodium falciparum
# Assay: Antimalarial activity after 24 hrs against chloroquine-resistant Plasmodium falciparum FcB1R/Colombia by [3H]hypoxanthine uptake
# Assay type: functional, organism-based
# Conditions: not given
# Method in brief: as §1
row,SMILES,IC50 [nM]
1,O=C(CN1CCCCC1)Nc1cc(CNCCN2CCOCC2)cc(Nc2ccnc3cc(Cl)ccc23)c1,7.9
2,O=C(CN1CCCCC1)Nc1cc(COC(=O)NCc2ccccc2)cc(Nc2ccnc3cc(Cl)ccc23)c1,36
3,CN(C)CCCNC(=O)c1cc(NC(=O)CN2CCCCC2)cc(Nc2ccnc3cc(Cl)ccc23)c1,181
4,O=C(CN1CCCCC1)Nc1cc(Nc2ccnc3cc(Cl)ccc23)cc(C(=O)N2CCOCC2)c1,108
5,O=C(CN1CCCCC1)Nc1cc(Nc2ccnc3cc(Cl)ccc23)cc(C(=O)O)c1,> 1000
6,CCN(CC)CCCNC(=O)OCc1cc(NC(=O)CN2CCCCC2)cc(Nc2ccnc3cc(Cl)ccc23)c1,14.5
7,O=C(CN1CCCCC1)Nc1cc(Nc2ccnc3cc(Cl)ccc23)cc(C(=O)N2CCN(c3ccccc3)CC2)c1,151
8,O=C(CN1CCCCC1)Nc1cc(Nc2ccnc3cc(Cl)ccc23)cc(C(=O)NCCN2CCOCC2)c1,58.6
9,O=C(CN1CCCCC1)Nc1cc(COC(=O)NCCN2CCOCC2)cc(Nc2ccnc3cc(Cl)ccc23)c1,48.3
10,O=C(CN1CCCCC1)Nc1cc(COC(=O)NCCN2CCCCC2)cc(Nc2ccnc3cc(Cl)ccc23)c1,11.2
11,CN(C)CCN(C)C(=O)c1cc(NC(=O)CN2CCCCC2)cc(Nc2ccnc3cc(Cl)ccc23)c1,18.8
